We go through three molecules from article PMC4068216 (ACS Chemical Biology, 2014).

One data set addresses T1, LAT3 (Homo sapiens, UniProt O75387).
T1 sequence (O75387 1-559): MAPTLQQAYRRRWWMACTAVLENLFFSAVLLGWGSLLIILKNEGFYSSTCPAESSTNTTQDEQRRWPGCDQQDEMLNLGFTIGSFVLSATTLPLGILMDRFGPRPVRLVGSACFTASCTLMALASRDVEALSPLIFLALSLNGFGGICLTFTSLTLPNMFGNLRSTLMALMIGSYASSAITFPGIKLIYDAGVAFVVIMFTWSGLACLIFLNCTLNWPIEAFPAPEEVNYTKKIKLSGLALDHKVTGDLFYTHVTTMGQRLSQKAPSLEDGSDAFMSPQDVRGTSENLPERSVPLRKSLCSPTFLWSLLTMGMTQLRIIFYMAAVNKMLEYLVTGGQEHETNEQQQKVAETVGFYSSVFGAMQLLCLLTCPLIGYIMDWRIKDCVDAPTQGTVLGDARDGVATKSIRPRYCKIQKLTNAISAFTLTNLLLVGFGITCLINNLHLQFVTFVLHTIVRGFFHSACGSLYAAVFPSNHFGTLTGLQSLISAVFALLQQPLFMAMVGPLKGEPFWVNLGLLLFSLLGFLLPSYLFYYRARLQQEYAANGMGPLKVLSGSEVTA
Briefly: [3H]-L-leucine uptake assay in LNCaP cells. It counts as cell-based. The method in brief:
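Dose–response: LNCaP cells (3 × 10^4/well) took up 0.3 μCi [3H]-L-leucine (200 nM) in leucine-free RPMI with 10% dialysed FBS for 15 min at 37 °C. Screen: 10^4 cells/well in HBSS with 10% dialysed FBS and 50 mM L-glutamine, added onto preloaded fractions, n = 1 per fraction. Controls were 0.5% DMSO and 10 mM BCH. Cells were filter-harvested for scintillation counting.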

A further data set has as its system LNCaP cells. Briefly: BrdU incorporation assay in LNCaP cells. Format: cell-based, human. Conditions: BCH 10 mM, ESK242 and ESK246 50 μM, 22 h then BrdU 2 h. The method in brief: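 LNCaP cells (2 × 10^5 per 6-well) adhered overnight, were serum-starved, then exposed to test compound, DMSO vehicle or BCH for 22 h. BrdU (150 μg/mL) was added for a further 2 h. Cells were detached, fixed and stained with APC anti-BrdU (1:50) and 7-AAD, then analysed by flow cytometry. Three separate experiments; one-way ANOVA.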
(In general: Incorporation of labelled thymidine or its analogues reports DNA synthesis.)

Another data set relates to LAT1. Conditions: only tested on LAT1 and LAT2; cited from earlier work.
The test system of data set [1] is HT-29 colorectal adenocarcinoma cell. Conditions: in vitro and in vivo; cited from earlier work.
Substrate in data set [2]: CC(C)C[C@H](N)C(=O)O
Briefly: [3H]-L-leucine uptake in Xenopus laevis oocytes expressing LAT3. Conditions: other: no inhibitor, pH 7.5. Format: cell-based, human.

Molecule `NC1(C(=O)O)CC2CCC1C2` (stereo not shown) [BCH, 2-aminobicyclo[2.2.1]heptane-2-carboxylic acid] registered an IC50 on LAT3 of 4.06 ± 0.0011 mM. In addition, the leucine uptake on LAT3 (high-throughput screen, positive control 10 mM, LNCaP cells) is on record as 30–40 % of control. Besides, in the data set on LNCaP cells, the BrdU incorporation turned out to be 14.7% and the “BrdU incorporation relative to control” value is reported as 51.6 % of control.
On to `Nc1cc(COc2c(Cl)cc(C[C@H](N)C(=O)O)cc2Cl)c2oc(-c3ccccc3)nc2c1` [JPH203/KYT-0353], for which the “selectivity, LAT1 versus LAT2” value in the data set on LAT1 is on record as “selectivity for LAT1-mediated transport”. In data set [1], the HT-29 cell growth result is “suppression of HT-29 colorectal adenocarcinoma cell growth in vitro and in vivo”.

B1: LAT3 (Homo sapiens) (protein)
chain: T1 sequence (O75387 1-559)
For B1, the Km in data set [2] was 6.3 ± 0.5 mM.

For orientation: IC50 means the midpoint of a concentration-inhibition curve. Usually Km stands for the substrate concentration at which the rate is half of its maximum.
